From PubChem BioAssay AID651560 (Sanford-Burnham Center for Chemical Genomics, 2012)
The whole screen tested about 360,000 compounds, of which about 820 (0.23%) were called active.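 How the source made its calls: active means compounds that cut the enzyme signal by at least half of the control window in the single-dose screen; inactive means the rest.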 Only a selection was taken, and actives are over-represented in it overall.

These compounds were tested against Low molecular weight phosphotyrosine protein phosphatase (Homo sapiens) (UniProt P24666) (assay: LMPTP phosphatase inhibitors, primary screen, biochemical, fluorescence intensity, uHTS (AID 651560;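 further: plate controls were DMSO wells with enzyme plus substrate for no effect and substrate without enzyme for full effect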)). Conditions: recombinant LMPTP-A, OMFP fluorogenic substrate, at 20 µM, active compounds read high.
Chain of Low molecular weight phosphotyrosine protein phosphatase (Homo sapiens) (P24666 whole entry, looked up): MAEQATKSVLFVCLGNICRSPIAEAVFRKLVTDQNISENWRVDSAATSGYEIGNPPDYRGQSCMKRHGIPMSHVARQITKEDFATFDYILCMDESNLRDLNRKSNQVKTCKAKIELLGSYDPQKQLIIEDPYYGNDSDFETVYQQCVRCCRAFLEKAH
Outline: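 Buffer or medium: Bis-Tris pH 6.0, DTT, detergent; Assay system: LMPTP-A enzyme; Quantity: 0.625 nM enzyme; Detection: endpoint fluorescence intensity; Times: 50 min dark incubation at room temperature; Controls: substrate-only low control, DMSO enzyme-plus-substrate high control; Doses: single 20 µM dose; Read-out: percent inhibition versus substrate-only and uninhibited controls; Reagent: 400 µM OMFP.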
For CCN(CC)Cc1nc2sc(C)c(C)c2c(=O)[nH]1, the inhibition was -1.11% (inactive).
For CCSc1nc(=S)n(CC)c(C)c1C(C)=O, the inhibition was -0.754% (inactive).
In the case of CS(=O)(=O)N1CCCCC1c1cc(C(=O)NCc2ccccc2)no1 (stereo unspecified), the inhibition was -1.43% (inactive).
Cc1c(CCC(=O)O)c(=O)oc2c(C)c(OCc3ccccc3Cl)ccc12 was tested, and the inhibition was 86.6% (active).
In the case of O=C(Nc1cccnc1)c1cc2cc(Br)ccc2oc1=O, the inhibition was 45.7% (inactive).
For CCOc1cccc(OCCCOc2cccc3cccnc23)c1, the inhibition was 3.69% (inactive).
For O=C(NCc1cccnc1)c1cc(C2CCCN(C(=O)CCCc3ccccc3)C2)on1 (stereo unspecified), the inhibition was -0.488% (inactive).
In the case of CN(CCC1CCOCC1)C(=O)CC1C(=O)NCCN1Cc1cccc(F)c1 (stereo unspecified), the inhibition was -1.38% (inactive).
With Cc1cc(F)ccc1NC(=O)C(C)n1c2ccccc2c2nc(=O)cc(C)n21 (stereo unspecified) the inhibition was -1.13% (inactive).
In the case of O=C(Nc1cc2c3c(c1)C1CCCC1CN3CC1CCCC21)c1ccc([N+](=O)[O-])cc1 (stereo unspecified), the inhibition was 2.81% (inactive).
O=C(CO/N=C/c1ccccc1O)NNC(=O)c1ccccc1Cl was tested, and the inhibition was -0.137% (inactive).
For CCOC(=O)Cn1c2c(c(-c3ccccc3OC)cc1=O)CCCC2, the inhibition was 2.39% (inactive).
With Cc1ncc([N+](=O)[O-])n1CCOC(=O)c1ccc(Br)cc1 the inhibition was -0.676% (inactive).
With COc1ccc(Cc2nnc(NC(=O)Cc3cccs3)s2)cc1 the inhibition was 76.7% (active).
In the case of COCCCNC(=O)C1CC(=O)N(CCc2ccccc2)C1 (stereo unspecified), the inhibition was -0.151% (inactive).
With CCC(C)Cn1c(O)cc2nn(-c3nc4ccccc4s3)c(=O)c-2c1C (stereo unspecified) the inhibition was 52.5% (active).
In the case of Fc1ccccc1OCCSc1nc2ccccc2o1, the inhibition was 1.37% (inactive).
For COc1ccccc1OCCNC(=O)C(CCSC)NC(=O)COc1ccccc1 (stereo unspecified), the inhibition was -1.42% (inactive).
With O=C(CNC(=O)c1cc2c(s1)CCC2)Nc1ccccc1Br the inhibition was 5.93% (inactive).
O=C(NCc1ccc2c(c1)OCO2)c1sccc1Br was tested, and the inhibition was -0.435% (inactive).
In the case of NS(=O)(=O)c1ccc(CCNC(=O)COC(=O)COc2cccc(C(F)(F)F)c2)cc1, the inhibition was -0.314% (inactive).
CC(CO)NCC12CC3CC(CC(C3)C1)C2 (stereo unspecified) was tested, and the inhibition was -1.02% (inactive).
For CCOC(=O)N1CCN(C(=S)Nc2ccc(C)cc2C)CC1, the inhibition was -1.47% (inactive).
For O=C(Nc1cccc(Cl)c1)C1CCCN(c2cnccn2)C1 (stereo unspecified), the inhibition was -0.511% (inactive).
In the case of C[C@H](NC(=O)NCCc1ccccc1)C(=O)O, the inhibition was 0.573% (inactive).
COC(=O)C(C)C1Sc2ccccc2NC1=O (stereo unspecified) was tested, and the inhibition was 0.652% (inactive).
COc1ccc(C(O)c2nc(-c3ccc4c(c3)OCO4)cs2)cc1 (stereo unspecified) was tested, and the inhibition was 0.808% (inactive).
For CCCCN(C(=O)C1CCC1)c1c(N)n(Cc2ccccc2)c(=O)[nH]c1=O, the inhibition was -1.05% (inactive).
In the case of O=C(NNC(=O)c1ccc2ccccc2c1)c1ccc(Cl)cc1, the inhibition was 49.6% (active).
With CCOP(=O)(OCC)C(Nc1cccc(C)c1)c1ccc(F)cc1 (stereo unspecified) the inhibition was 0.494% (inactive).
O=C(Nc1cc(S(=O)(=O)N2CCOCC2)ccc1N1CCOCC1)c1c(F)cccc1Cl was tested, and the inhibition was -0.613% (inactive).
In the case of CCCNS(=O)(=O)c1ccc(CCC(=O)NCc2cccnc2)cc1, the inhibition was -0.651% (inactive).
In the case of O=C(COc1ccc([N+](=O)[O-])cc1)Nc1ccc(N2CCCC2)cc1, the inhibition was 59.1% (active).
In the case of COc1ccc2[nH]c(=O)c(-c3noc(-c4ccc(F)cc4)n3)cc2c1, the inhibition was 48.8% (active).
O=C(COc1ccc([N+](=O)[O-])cc1)Nc1cccc(C(=O)Nc2ccccc2C(=O)O)c1 was tested, and the inhibition was 0.459% (inactive).
With O=C(CCN1C(=O)c2ccncc2C1=O)Nc1ccc2c(c1)OCCO2 the inhibition was 0.479% (inactive).
For C=C1c2c(Cl)ccc(O)c2C(O)=C2C(=O)[C@]3(O)C(O)=C(C(N)=O)C(=O)[C@@H](N(C)C)[C@@H]3[C@@H](O)C12 (stereo partly specified), the inhibition was 72.5% (active).
In the case of O=C(CO/N=C/c1ccccc1OC(F)F)NC1CCCC1, the inhibition was -0.427% (inactive).
With Cc1[nH]c(N)nc(=S)c1CCCNc1ccccc1 the inhibition was 4.94% (inactive).
For CC1(C(=O)NCc2ccccc2)CN(S(C)(=O)=O)CC(=O)N1CC(F)(F)F (stereo unspecified), the inhibition was -0.703% (inactive).
In the case of CC(C)(C)S(=O)(=O)c1ccccc1-c1noc(-c2ccccc2)c1C(N)=O, the inhibition was -0.802% (inactive).
COc1ccc(NC(=O)Nc2ccc3c(c2)C(=O)N([C@H](C)CO)C[C@H](C)[C@@H](CN(C)C(=O)Nc2ccc4c(c2)OCO4)O3)cc1 was tested, and the inhibition was 0.628% (inactive).
For C/C(=N\Nc1ccc(S(N)(=O)=O)cc1[N+](=O)[O-])c1cccs1, the inhibition was 57.1% (active).
With COc1ccc(C#Cc2c(-c3ccc(OC)cc3)oc3ccc(-c4ccc5c(c4)OCO5)cc23)cc1 the inhibition was 0.696% (inactive).
With CCN1/C(=C\c2ccc3ccccc3[n+]2CC)Sc2cc(C)ccc21 the inhibition was 63.9% (active).
For O=C(CCCOc1ccccc1)NNC(=O)c1ccc(Cl)cc1, the inhibition was -0.0475% (inactive).
For O=C(Cn1cnc2c(nnn2-c2ccccc2)c1=O)N1CCC(Cc2ccccc2)CC1, the inhibition was 1.23% (inactive).
For CCOC(=O)Cc1cc(=O)[nH]c(/N=C(\N)Nc2ccc(OC)cc2)n1, the inhibition was -0.31% (inactive).
For Cc1nc(CC(=O)NNS(=O)(=O)c2ccc(F)c(Cl)c2)cs1, the inhibition was -1.65% (inactive).
With Cc1c(Nc2nc3ccccc3nc2NS(=O)(=O)c2cccs2)c(=O)n(-c2ccccc2)n1C the inhibition was -0.947% (inactive).
With Cc1cccc(NC(=O)CSc2nnc(CCCCCNC(=O)OC(C)(C)C)o2)c1C the inhibition was -0.643% (inactive).
For O=c1c(Cl)c(NCc2ccc(F)cc2Cl)cnn1C12CC3CC(CC(C3)C1)C2, the inhibition was 1.08% (inactive).
For c1ccc(-c2cc(N3CCCCC3)c3ccccc3n2)cc1, the inhibition was 67.2% (active).
With Nc1ccc2nc3c(=O)[nH]c(=S)[nH]c3nc2c1 the inhibition was 85% (active).
CCN(CC)C(=O)CS(=O)CC(=O)Nc1cc(OCCOC)c(Cl)cc1Cl (stereo unspecified) was tested, and the inhibition was -0.0342% (inactive).
For Cc1cc(-c2nc(C)c(-c3nnc(SCC(=O)Nc4ccccc4)n3C)s2)no1, the inhibition was -0.511% (inactive).
COc1cc(CCN=Cc2ccccc2O)c([N+](=O)[O-])cc1OC was tested, and the inhibition was 0.174% (inactive).
For CN(C(=O)COC(=O)c1cc(-c2ccco2)nc2ccccc12)C1CCS(=O)(=O)C1 (stereo unspecified), the inhibition was 66.6% (active).
CCOC(=O)C1CCN(C(=O)c2ccc3c(=O)n4nc(Nc5ccccc5CC)sc4nc3c2)CC1 was tested, and the inhibition was 1.95% (inactive).
In the case of O=c1c2cc(-c3ccccc3)sc2nc2n1N=C(c1cccs1)CS2, the inhibition was 61.5% (active).
In the case of O=C(Cn1c(=O)n(Cc2ccco2)c(=O)c2ccccc21)NCC1CCCO1 (stereo unspecified), the inhibition was -0.056% (inactive).
With NNC(=O)c1cccc(COCC(F)(F)C(F)F)c1 the inhibition was -2.64% (inactive).
In the case of CN1CCN(Cc2c(C(=O)N3CCc4ccccc4C3)nc3ccc(Cl)cn23)CC1, the inhibition was -1.43% (inactive).
In the case of CCN(c1ccccc1)S(=O)(=O)c1cc2c(cc1C)n(C)c(=O)c(=O)n2C, the inhibition was 0.0122% (inactive).
With CCOC(=O)N1CCN(Cc2nc3ccc([N+](=O)[O-])cc3c(=O)n2-c2cccc(OC)c2)CC1 the inhibition was -0.855% (inactive).
For COc1cc(NC(=S)N2CCCC(C)C2)c(OC)cc1Cl (stereo unspecified), the inhibition was 0.265% (inactive).
For CCN([C@H](CO)C(C)C)S(=O)(=O)c1ccccc1Br, the inhibition was -1.46% (inactive).
For C=CCn1c(=O)n(C)c2c(=O)n(C)c(=O)n(C)c21, the inhibition was 0.217% (inactive).
With Cn1c(CN2CCOCC2)nc2cc(NC(=O)c3ccc(Cl)cc3)ccc21 the inhibition was -0.278% (inactive).
In the case of COc1ccc(CC(=O)Nc2sc(Cc3ccccc3)c(C)c2C(N)=O)cc1, the inhibition was 0.191% (inactive).
CC(C)(Oc1ccc(Cl)cc1)C(=O)OCC(=O)NCCc1ccc(S(N)(=O)=O)cc1 was tested, and the inhibition was -0.949% (inactive).
In the case of Cc1ccc(O/C=C2\OC(=O)c3ccccc32)cc1, the inhibition was -1.45% (inactive).
C[C@H](CO)N1C[C@H](C)[C@H](CN(C)C(=O)Nc2ccc3c(c2)OCO3)Oc2ncc(Br)cc2C1=O was tested, and the inhibition was -2.87% (inactive).
For Cc1ccc(N2C(=O)C3C4C=CC(CC4)C3C2=O)cc1Br (stereo unspecified), the inhibition was -1.41% (inactive).
With CCN1C(=O)C(=O)N(CC(=O)Nc2cc(C)ccc2C)C1=O the inhibition was -0.207% (inactive).
CCN(CC)CCNC(=O)c1sc2ncn(CC(=O)Nc3ccc(C)c(Cl)c3)c(=O)c2c1C was tested, and the inhibition was -0.286% (inactive).
C[C@@H](C(=O)Nc1ccc2ccccc2c1)[C@@H]1C[C@@]1(C)[C@@H](NC(=O)c1cccnc1)c1ccccc1 was tested, and the inhibition was 0.267% (inactive).
For Cn1c(=O)cc(OCC(=O)N2CCN(c3ccccc3F)CC2)c2ccccc21, the inhibition was -0.233% (inactive).
With Cn1c(=O)[nH]c(=O)c2c1nc(NCCCn1ccnc1)n2Cc1cccc(Br)c1 the inhibition was -1.82% (inactive).
For NS(=O)(=O)c1ccc(NC(=S)NNC(=O)c2cccs2)cc1, the inhibition was -0.673% (inactive).
COc1ccc(NC(=O)c2cc(=O)[nH]c3ccccc23)cc1S(=O)(=O)N1CCOCC1 was tested, and the inhibition was -0.651% (inactive).
For C[C@H]1CN([C@@H](C)CO)S(=O)(=O)c2ccc(-c3cccc(F)c3)cc2O[C@@H]1CN(C)C, the inhibition was -1.08% (inactive).
CCSc1nc2c(c(=O)[nH]1)C(c1cccnc1)C(C(=O)OC(C)C)=C(C)N2 (stereo unspecified) was tested, and the inhibition was -1.3% (inactive).
For O=C1NC(O)CCN1C1CC(O)C(CO)O1 (stereo unspecified), the inhibition was -0.47% (inactive).
In the case of CCOC(=O)C1(CC2CCCCO2)CCN(Cc2nc(-c3cccs3)oc2C)CC1 (stereo unspecified), the inhibition was 0.186% (inactive).
For COC(=O)c1c(NC(=O)CN(c2ccc(C)c(C)c2)S(C)(=O)=O)sc2c1CCCC2, the inhibition was 1.37% (inactive).
CCCc1ccc(-c2c(C)sc(NC(=O)c3ccnn3C)c2C#N)cc1 was tested, and the inhibition was 1.55% (inactive).
With O=C(CSc1ccc(-c2ccccn2)nn1)Nc1ccccc1 the inhibition was 0.337% (inactive).
For COc1cc([N+](=O)[O-])ccc1NC(=S)N1CCN(c2ccccn2)CC1, the inhibition was 0.0311% (inactive).
With CS(=O)(=O)c1ccc(C(=O)NNC(=O)c2cccs2)cc1 the inhibition was -1.18% (inactive).
For Cc1csc(=O)n1CC(=O)Nc1ccc(S(C)(=O)=O)cc1, the inhibition was 0.0764% (inactive).
